Where two headings read alike, the source gives them in different places.
Columns and labels:
HUVEC microvessels = assay: Solute permeability of HUVEC microvessels; type: in vitro ADME, human; conditions: for Permeability differences between day two, four and six: p > 0.05; for Permeability in HUVEC microvessels relative to BC1 dhBMEC microvessels: HUVEC vs BC1 dhBMEC
[1] = Solute permeability of HUVEC microvessels; type: in vitro ADME, human; conditions: human
BC1 dhBMEC microvessels [2] = assay: Solute permeability of BC1 dhBMEC microvessels; type: in vitro ADME, human; conditions: for Permeability on days four and six compared with day two: p > 0.05
[3] = tested on: iPS12, KW01 and AD6 dhBMEC microvessels; assay: Solute permeability of dhBMEC microvessels from other iPSC lines; conditions: day two, p > 0.05 for all comparisons
[4] = cited from earlier work
p-glycoprotein = conditions: healthy humans, continuous infusion of tariquidar ref 80; cited from earlier work
[5] = target: P-glycoprotein (P-gp) in BC1 dhBMEC microvessels (Homo sapiens, UniProt P08183); assay: Efflux inhibition in BC1 dhBMEC microvessels; type: cell-based
Sequence of P-glycoprotein (P-gp) in BC1 dhBMEC microvessels (P08183 whole entry): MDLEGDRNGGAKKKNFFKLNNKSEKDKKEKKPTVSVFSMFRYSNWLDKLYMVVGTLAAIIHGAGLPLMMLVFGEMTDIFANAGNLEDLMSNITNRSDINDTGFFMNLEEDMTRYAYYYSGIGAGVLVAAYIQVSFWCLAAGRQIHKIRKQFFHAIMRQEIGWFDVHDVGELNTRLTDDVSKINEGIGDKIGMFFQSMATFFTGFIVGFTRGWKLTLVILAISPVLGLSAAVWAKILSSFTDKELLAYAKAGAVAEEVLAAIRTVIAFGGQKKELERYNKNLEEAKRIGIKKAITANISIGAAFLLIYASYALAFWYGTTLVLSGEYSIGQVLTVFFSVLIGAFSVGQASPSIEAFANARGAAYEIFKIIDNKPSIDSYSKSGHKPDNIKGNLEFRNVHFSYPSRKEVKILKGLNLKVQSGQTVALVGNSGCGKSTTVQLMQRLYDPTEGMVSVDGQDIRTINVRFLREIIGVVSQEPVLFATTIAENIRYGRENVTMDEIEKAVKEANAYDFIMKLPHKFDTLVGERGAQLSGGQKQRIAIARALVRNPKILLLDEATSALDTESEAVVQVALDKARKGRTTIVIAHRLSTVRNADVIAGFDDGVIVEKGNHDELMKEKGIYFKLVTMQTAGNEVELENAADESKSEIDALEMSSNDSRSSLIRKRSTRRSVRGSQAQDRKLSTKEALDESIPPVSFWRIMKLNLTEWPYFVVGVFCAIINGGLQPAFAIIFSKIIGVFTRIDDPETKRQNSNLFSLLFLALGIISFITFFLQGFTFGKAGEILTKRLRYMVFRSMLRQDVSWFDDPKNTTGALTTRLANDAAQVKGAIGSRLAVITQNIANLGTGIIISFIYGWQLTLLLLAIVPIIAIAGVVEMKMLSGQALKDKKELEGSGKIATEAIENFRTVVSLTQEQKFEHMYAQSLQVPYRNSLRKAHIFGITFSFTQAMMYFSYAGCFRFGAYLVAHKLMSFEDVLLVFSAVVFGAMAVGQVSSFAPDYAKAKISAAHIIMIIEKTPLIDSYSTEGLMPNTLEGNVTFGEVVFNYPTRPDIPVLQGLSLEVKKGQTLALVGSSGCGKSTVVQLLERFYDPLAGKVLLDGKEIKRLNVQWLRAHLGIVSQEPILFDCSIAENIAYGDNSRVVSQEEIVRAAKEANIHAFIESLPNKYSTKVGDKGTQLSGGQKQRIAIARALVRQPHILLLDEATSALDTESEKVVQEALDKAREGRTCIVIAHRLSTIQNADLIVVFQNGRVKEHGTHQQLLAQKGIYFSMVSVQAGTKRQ

pial PCV microvessels = conditions: rat, not told; cited from earlier work
[6] = tested on: iPS12, KW01 and AD6 dhBMEC microvessels
BC1 dhBMEC microvessels [7] = assay: Cytokine activation: permeability, adhesion molecules and leukocyte adhesion; type: cell-based, human
Summary of the method: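 dhBMEC microvessels in collagen I channels, perfused at ~1 dyn cm⁻² with serum-free endothelial media plus 1% platelet-poor serum, with or without 10 ng mL⁻¹ TNFα for 12 h. […] ICAM-1/VCAM-1 by immunostaining; breakdown by phase contrast. Mean ± SEM.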

[8] = 12-hour perfusion of 2 μM tariquidar

COC(=O)c1ccccc1-c1c2ccc(=N)cc-2oc2cc(N)ccc12 [R123, Rhodamine 123]
Permeability differences between day two, four and six (HUVEC microvessels; HUVEC microvessels): no statistically significant differences
Permeability in HUVEC microvessels relative to BC1 dhBMEC microvessels (HUVEC microvessels): about 20 fold
Papp at 20 min, 5 μM [1]: 3 ×10⁻⁶ cm/s
Permeability on days four and six compared with day two (BC1 dhBMEC microvessels [2]; BC1 dhBMEC microvessels): remained stable
Permeability differences between BC1, iPS12, KW01 and AD6 microvessels [3]: no statistically significant differences

OC[C@@H](O)[C@@H](O)[C@H](O)[C@H](O)CO [mannitol, d-mannitol]
Solubility limit [4]: around 1.4 M

COc1cc2c(cc1OC)CN(CCc1ccc(NC(=O)c3cc(OC)c(OC)cc3NC(=O)c3cnc4ccccc4c3)cc1)CC2 [tariquidar]
Increase of verapamil distribution volume (p-glycoprotein): 2.73 fold
Disruptions in paracellular permeability [5, 8]: not observed
Increase in permeability of P-gp substrate Rhodamine 123 [5, 8]: two-fold
Cytotoxicity (barrier function and microvessel structure) ([5]; 12 hours of tariquidar exposure): did not result in apparent cytotoxicity
Effect on mitochondrial localization of R123 ([5]; tariquidar treated BC1 dhBMEC microvessels): no noticeable effect

Lucifer yellow [LY]
Mean permeability over six days (HUVEC microvessels; HUVEC microvessels): 3.90 ± 0.16 × 10^−6 cm s^−1
PLY / PR123 (ratio of LY to R123 permeabilities) (HUVEC microvessels; HUVEC microvessels): ~ 1.3
Permeability differences between day two, four and six (HUVEC microvessels; HUVEC microvessels): no statistically significant differences
Permeability in HUVEC microvessels relative to BC1 dhBMEC microvessels (HUVEC microvessels): more than 10 fold
Permeability (BC1 dhBMEC microvessels [2]; BC1 dhBMEC microvessels, day two): 2.50 ± 0.46 × 10^−7 cm s^−1
Permeability, average value across all time points (BC1 dhBMEC microvessels [2]; BC1 dhBMEC microvessels, over six days (days two, four, six)): 2.84 ± 0.41 × 10^−7 cm s^−1
Permeability on days four and six compared with day two (BC1 dhBMEC microvessels [2]; BC1 dhBMEC microvessels): did not increase
PLY / PR123 (ratio of LY to R123 permeabilities) (BC1 dhBMEC microvessels [2]; dhBMEC microvessels, untreated): ~ 1.9
Permeability in 15 μm pial PCV microvessels (pial PCV microvessels): 1 – 2 × 10^−7
Permeability differences between BC1, iPS12, KW01 and AD6 microvessels [6]: no statistically significant differences

TNFα
Expression of adhesion molecules ICAM-1 and VCAM-1 (BC1 dhBMEC microvessels [7]; 10 ng mL^−1 TNFα, 12 hours, immunocytochemistry): upregulation
Permeability of LY, R123 or 10 kDa dextran after TNFα compared to control (BC1 dhBMEC microvessels [7]; 10 ng mL^−1 TNFα, 12 hours, p > 0.05 for all comparisons): did not alter
Time to macroscopic breakdown of microvessels (BC1 dhBMEC microvessels [7]; microvessels exposed to TNFα with adherent PBMCs): ≤ 24 h
